According to ChEMBL document CHEMBL3826928, “Incorporation of Phosphonate into Benzonaphthyridine Toll-like Receptor 7 Agonists for Adsorption to Aluminum Hydroxide” (J Med Chem, 2016):

Legend:
Toll-like receptor 7 [1] = target: T1, Toll-like receptor 7 (Mus musculus, UniProt P58681); assay: Agonist activity at TLR7 in Balb/c mouse splenocytes assessed as induction of IL-6 secretion in supernatant after 18 hrs; format: cell-based
T1 sequence (P58681 whole entry): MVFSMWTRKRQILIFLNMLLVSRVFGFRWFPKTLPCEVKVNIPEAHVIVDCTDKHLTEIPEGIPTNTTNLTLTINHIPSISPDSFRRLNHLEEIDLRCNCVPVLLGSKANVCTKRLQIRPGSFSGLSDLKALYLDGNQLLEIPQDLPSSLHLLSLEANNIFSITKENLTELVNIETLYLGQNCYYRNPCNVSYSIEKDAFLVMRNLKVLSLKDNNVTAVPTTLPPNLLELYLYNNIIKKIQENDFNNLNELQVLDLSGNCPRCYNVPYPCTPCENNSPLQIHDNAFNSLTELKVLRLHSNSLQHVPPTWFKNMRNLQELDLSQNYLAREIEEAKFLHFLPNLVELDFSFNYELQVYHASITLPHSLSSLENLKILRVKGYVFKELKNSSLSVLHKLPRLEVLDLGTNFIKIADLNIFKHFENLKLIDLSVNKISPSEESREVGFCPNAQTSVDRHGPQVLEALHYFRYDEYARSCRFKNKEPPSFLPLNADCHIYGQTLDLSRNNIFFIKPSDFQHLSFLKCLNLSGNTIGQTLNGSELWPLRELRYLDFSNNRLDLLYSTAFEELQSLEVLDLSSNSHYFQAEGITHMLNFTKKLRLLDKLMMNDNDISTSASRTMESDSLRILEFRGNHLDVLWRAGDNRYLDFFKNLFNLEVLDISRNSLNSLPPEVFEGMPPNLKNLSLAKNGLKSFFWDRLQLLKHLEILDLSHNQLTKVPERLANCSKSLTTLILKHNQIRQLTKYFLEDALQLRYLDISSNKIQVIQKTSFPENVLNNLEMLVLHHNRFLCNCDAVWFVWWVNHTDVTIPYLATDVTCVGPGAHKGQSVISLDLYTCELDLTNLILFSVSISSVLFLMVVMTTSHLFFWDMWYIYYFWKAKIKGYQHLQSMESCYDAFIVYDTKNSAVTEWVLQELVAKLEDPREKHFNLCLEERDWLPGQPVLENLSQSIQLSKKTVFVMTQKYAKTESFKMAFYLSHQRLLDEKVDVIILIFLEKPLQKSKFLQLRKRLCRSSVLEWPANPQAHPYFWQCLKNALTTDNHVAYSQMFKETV
Procedure, shortened: (§1)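 Spleens from female BALB/c mice (6−10 weeks), single-cell suspension, RBC lysis; 5 × 10⁵ splenocytes per well in RPMI 1640 with 10% FCS, 2-ME. Compounds as sodium salts (1 equiv NaOH) from 10 mM water stocks, 3-fold 10-point dilutions from 30 μM.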

[2] = target: T2, Toll-like receptor 7 (Mus musculus) (UniProt P58681); assay: Agonist activity at TLR7 in Balb/c mouse splenocytes assessed as induction of IL-6 secretion in supernatant after 18 hrs relative to resiquimod; format: cell-based; procedure, shortened: as §1
T2 sequence (whole entry): T1 sequence (P58681 whole entry)

[3] = target: T3, Toll-like receptor 7 (Homo sapiens) (UniProt Q9NYK1); assay: Agonist activity at TLR7 in human PBMC assessed as induction of IL-6 secretion in supernatant after 18 hrs relative to resiquimod; format: cell-based
T3 sequence (whole entry): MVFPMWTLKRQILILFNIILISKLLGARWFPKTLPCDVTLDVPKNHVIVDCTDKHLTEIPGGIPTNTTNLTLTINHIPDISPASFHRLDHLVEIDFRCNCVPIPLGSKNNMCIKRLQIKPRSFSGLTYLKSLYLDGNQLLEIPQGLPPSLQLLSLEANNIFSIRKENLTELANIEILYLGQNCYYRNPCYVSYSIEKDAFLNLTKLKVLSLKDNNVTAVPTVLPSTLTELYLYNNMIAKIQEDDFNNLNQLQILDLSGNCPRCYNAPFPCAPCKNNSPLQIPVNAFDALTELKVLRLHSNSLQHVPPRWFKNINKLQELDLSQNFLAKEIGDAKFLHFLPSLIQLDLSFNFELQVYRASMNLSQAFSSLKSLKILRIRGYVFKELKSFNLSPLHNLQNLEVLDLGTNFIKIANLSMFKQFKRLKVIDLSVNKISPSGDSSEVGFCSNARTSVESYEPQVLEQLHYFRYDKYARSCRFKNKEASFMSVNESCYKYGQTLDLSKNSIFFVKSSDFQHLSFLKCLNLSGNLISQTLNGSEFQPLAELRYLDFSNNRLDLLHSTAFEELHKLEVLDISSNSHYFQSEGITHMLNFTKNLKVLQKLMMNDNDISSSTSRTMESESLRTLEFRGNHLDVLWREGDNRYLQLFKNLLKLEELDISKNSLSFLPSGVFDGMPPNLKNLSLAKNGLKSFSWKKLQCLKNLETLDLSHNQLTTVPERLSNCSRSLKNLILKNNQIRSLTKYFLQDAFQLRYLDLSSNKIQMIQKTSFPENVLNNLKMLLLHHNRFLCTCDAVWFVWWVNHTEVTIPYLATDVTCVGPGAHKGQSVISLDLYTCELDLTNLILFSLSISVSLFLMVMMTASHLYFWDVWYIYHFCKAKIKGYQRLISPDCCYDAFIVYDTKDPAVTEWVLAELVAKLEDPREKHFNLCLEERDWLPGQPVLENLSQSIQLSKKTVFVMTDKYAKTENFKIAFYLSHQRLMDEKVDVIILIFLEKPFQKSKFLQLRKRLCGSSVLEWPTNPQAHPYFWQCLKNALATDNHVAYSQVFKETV
Procedure, shortened: (§2)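 Isolated human PBMCs washed in PBS, resuspended in RPMI1640 with 10% heat-inactivated FBS, pyruvate, HEPES, at 1 × 10⁶ cells/mL. Compounds as in-situ sodium salts from 10 mM aqueous stocks, 3-fold 10-point dilutions from 30 μM.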

[4] = target: T3, Toll-like receptor 7 (Homo sapiens); assay: Agonist activity at human TLR7 expressed in HEK293 cells incubated for 6 hrs by luciferase reporter gene assay relative to resiquimod; format: cell-based
Procedure, shortened: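 HEK293 stably carrying NF-κB-firefly luciferase reporter plus human TLR7 (best resiquimod-responding clone), maintained under puromycin/blasticidin. 25 000 cells per well in DMEM with 3% FCS.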

Toll-like receptor 7 [5] = target: T4, Toll-like receptor 7 (Homo sapiens, UniProt Q9NYK1); assay: Agonist activity at TLR7 in human PBMC assessed as induction of IL-6 secretion in supernatant after 18 hrs; details: read-out: EC50; procedure, shortened: as §2
T4 sequence (Q9NYK1 whole entry): T3 sequence (whole entry)

Muscle tissue = assay: Drug level in Balb/c mouse muscle at 100 ug, im measured at 24 hrs post dose using alum bound compound formulation; format: ADME, organism-based; details: in vivo
Procedure, shortened: (§3)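 Female BALB/c mice (6−8 weeks, 3 per group) given 100 μg intramuscularly, with or without alum, 50 μL in each hind leg. Serum from retro-orbital bleeds at time points; protein precipitation, reverse-phase LC and ESI+ MRM mass spectrometry. Injected muscle drug level measured at 24 h.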

Serum = assay: Drug level in Balb/c mouse serum at 100 ug, im measured at 24 hrs post dose; format: ADME, organism-based; details: in vivo; procedure, shortened: as §3
[6] = Aqueous solubility of compound in pH 1.5 to 10 solution by potentiometric titration method; format: physicochemical; details: buffer
Procedure, shortened: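 About 2 mg solid titrated potentiometrically from pH 10 to pH 1.5 on Sirius T3 after pKa determination with MeOH cosolvent; intrinsic solubility calculated from pKa shift on precipitation (Noyes−Whitney), solubility−pH profile extrapolated by Henderson−Hasselbalch.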

Structure (SMILES) | EC50 (Toll-like receptor 7 [1]) [nM] | %max [2] [%] | %max [3] [%] | %max [4] [%] | EC50 (Toll-like receptor 7 [5]) [nM] | Drug uptake (Muscle tissue) | Drug uptake (Serum) | solubility [6]
Cc1cc(OCCCC(F)(F)P(=O)(O)O)ccc1CCc1cnc2c(N)nc3cc(CCC(=O)O)ccc3c2c1 | 2400 | 74 | 35 | 95 | 360 |  |  | 
Cc1ccc2c(c1)nc(N)c1ncc(CCc3ccc(OCCCP(=O)(O)O)cc3C)cc12 | 1100 | 98 |  |  | 30000 |  |  | 
Cc1cc(OCCOCCOCCC(F)(F)P(=O)(O)O)ccc1CCc1cnc2c(N)nc3cc(CCC(=O)O)ccc3c2c1 | 1200 | 80 | 35 | 100 | 2100 |  |  | 

Compounds with a lower EC50 (Toll-like receptor 7 [1]), results first:

EC50 (Toll-like receptor 7 [1]) [nM] | %max [2] [%] | %max [3] [%] | %max [4] [%] | EC50 (Toll-like receptor 7 [5]) [nM] | Drug uptake (Muscle tissue) | Drug uptake (Serum) | solubility [6] | Structure (SMILES)
810 | 100 | 36 | 95 | 980 | Active | Active | soluble | Cc1ccc2c(c1)nc(N)c1ncc(CCc3ccc(OCCOCCOCCC(F)(F)P(=O)(O)O)cc3C)cc12
190 | 140 | 58 | 110 | 490 |  |  | soluble | Cc1cc(OCCOCCOCCP(=O)(O)O)ccc1CCc1cnc2c(N)nc3cc(CCC(=O)O)ccc3c2c1
